Experiment [1] has as its target RAC-alpha serine/threonine-protein kinase (Homo sapiens, UniProt P31749). The experiment in a line: Inhibition of His-tagged AKT1 using 5FAM-GRPRTSSFAEGCONH2 as substrate by fluorescence based assay.
The target of experiment [2] is Serine/threonine-protein kinase mTOR (Homo sapiens, UniProt P42345). Put plainly: Inhibition of GST-tagged mTOR assessed as phosphorylation at Thr46 in GFP-4E-BP1 substrate by TR-FRET assay. Summed up: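 GST-tagged mTOR (aa 1360-2549) at 1 nM, with 0.4 μM GFP-4E-BP1 and 40 μM ATP. Buffer: 50 mM Hepes pH 7.4, 10 mM MgCl2, 1 mM EGTA, 0.01% Tween-20, at about 22 °C. A terbium anti-phospho-Thr46 antibody was added at the end, and the read-out was TR-FRET. Duplicate data fitted by nonlinear regression. Concentrations are final.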
A general note: Time-resolved FRET reads energy transfer from a long-lived donor to a nearby acceptor.

In experiment [3] the target is Serine/threonine-protein kinase Chk2 (Homo sapiens) (UniProt O96017). The experiment in a line: Inhibition of CHEK2 at 1 uM.
Sequence of Serine/threonine-protein kinase Chk2 (Homo sapiens) (O96017 whole entry): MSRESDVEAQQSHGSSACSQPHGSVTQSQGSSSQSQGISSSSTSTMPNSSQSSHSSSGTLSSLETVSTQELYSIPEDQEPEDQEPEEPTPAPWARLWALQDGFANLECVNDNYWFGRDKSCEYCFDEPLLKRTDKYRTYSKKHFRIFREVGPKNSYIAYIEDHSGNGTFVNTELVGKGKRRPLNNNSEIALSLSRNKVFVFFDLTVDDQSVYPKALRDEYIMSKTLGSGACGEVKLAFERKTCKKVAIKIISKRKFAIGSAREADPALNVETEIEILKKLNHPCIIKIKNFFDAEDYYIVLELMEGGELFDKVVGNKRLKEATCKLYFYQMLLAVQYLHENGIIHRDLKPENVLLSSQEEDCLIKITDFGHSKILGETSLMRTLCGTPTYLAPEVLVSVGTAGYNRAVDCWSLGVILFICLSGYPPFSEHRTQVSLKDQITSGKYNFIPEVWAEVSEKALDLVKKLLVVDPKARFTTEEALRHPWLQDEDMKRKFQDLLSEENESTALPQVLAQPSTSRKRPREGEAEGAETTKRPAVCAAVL
Experiment [4] has as its target T1, Aurora kinase A (Homo sapiens) (UniProt O14965).
T1 sequence (whole entry): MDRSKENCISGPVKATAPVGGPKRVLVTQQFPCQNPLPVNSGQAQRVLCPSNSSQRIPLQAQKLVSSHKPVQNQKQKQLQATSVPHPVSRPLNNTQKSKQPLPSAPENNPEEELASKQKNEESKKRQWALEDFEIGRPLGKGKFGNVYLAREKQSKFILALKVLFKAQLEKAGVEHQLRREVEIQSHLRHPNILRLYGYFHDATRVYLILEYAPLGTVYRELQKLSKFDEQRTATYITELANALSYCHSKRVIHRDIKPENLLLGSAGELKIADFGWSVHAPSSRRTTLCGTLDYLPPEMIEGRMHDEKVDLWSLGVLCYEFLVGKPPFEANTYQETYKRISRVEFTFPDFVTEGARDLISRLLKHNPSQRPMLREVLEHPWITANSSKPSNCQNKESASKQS
The experiment in a line: Inhibition of STK6 at 1 uM.

Experiment [5] has as its target T2, Glycogen synthase kinase-3 beta (Homo sapiens, UniProt P49841). Put plainly: Inhibition of GSK3B at 1 uM.
Target sequence in this assay (P49841 whole entry, looked up): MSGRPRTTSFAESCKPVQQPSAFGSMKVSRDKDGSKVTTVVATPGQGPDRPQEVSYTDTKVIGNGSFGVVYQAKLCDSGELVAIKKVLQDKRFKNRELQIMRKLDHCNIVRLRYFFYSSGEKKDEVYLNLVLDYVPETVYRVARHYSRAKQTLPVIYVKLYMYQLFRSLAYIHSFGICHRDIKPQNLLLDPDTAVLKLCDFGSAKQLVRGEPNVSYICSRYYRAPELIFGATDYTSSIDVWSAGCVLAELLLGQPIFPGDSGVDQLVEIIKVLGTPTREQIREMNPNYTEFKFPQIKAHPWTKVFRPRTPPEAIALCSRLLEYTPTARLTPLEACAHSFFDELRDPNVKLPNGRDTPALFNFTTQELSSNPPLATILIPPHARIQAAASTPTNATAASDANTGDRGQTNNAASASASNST
Experiment [6] addresses Angiopoietin-1 receptor (Homo sapiens) (UniProt Q02763). Put plainly: Inhibition of TEK at 1 uM.
Experiment [7] has as its target MAP kinase-activated protein kinase 2 (Homo sapiens) (UniProt P49137). The experiment in a line: Inhibition of MAPKAPK2 at 1 uM.
Experiment [8] has as its target Mitogen-activated protein kinase 1 (Homo sapiens) (UniProt P28482). The experiment in a line: Inhibition of MAPK1 at 1 uM.
Experiment [9] has as its target Casein kinase II subunit alpha' (Homo sapiens) (UniProt P19784). The experiment in a line: Inhibition of CSNK2A2 at 1 uM.
Experiment [10] deals with Rho-associated protein kinase 1 (Homo sapiens) (UniProt Q13464). Put plainly: Inhibition of ROCK1 at 1 uM.
Experiment [11] has as its target Myosin light chain kinase 2, skeletal/cardiac muscle (Homo sapiens) (UniProt Q9H1R3). The experiment in a line: Inhibition of MYLK2 at 1 uM.
In experiment [12] the target is T3, Serine/threonine-protein kinase TAO2 (Homo sapiens) (UniProt Q9UL54).
T3 sequence (whole entry): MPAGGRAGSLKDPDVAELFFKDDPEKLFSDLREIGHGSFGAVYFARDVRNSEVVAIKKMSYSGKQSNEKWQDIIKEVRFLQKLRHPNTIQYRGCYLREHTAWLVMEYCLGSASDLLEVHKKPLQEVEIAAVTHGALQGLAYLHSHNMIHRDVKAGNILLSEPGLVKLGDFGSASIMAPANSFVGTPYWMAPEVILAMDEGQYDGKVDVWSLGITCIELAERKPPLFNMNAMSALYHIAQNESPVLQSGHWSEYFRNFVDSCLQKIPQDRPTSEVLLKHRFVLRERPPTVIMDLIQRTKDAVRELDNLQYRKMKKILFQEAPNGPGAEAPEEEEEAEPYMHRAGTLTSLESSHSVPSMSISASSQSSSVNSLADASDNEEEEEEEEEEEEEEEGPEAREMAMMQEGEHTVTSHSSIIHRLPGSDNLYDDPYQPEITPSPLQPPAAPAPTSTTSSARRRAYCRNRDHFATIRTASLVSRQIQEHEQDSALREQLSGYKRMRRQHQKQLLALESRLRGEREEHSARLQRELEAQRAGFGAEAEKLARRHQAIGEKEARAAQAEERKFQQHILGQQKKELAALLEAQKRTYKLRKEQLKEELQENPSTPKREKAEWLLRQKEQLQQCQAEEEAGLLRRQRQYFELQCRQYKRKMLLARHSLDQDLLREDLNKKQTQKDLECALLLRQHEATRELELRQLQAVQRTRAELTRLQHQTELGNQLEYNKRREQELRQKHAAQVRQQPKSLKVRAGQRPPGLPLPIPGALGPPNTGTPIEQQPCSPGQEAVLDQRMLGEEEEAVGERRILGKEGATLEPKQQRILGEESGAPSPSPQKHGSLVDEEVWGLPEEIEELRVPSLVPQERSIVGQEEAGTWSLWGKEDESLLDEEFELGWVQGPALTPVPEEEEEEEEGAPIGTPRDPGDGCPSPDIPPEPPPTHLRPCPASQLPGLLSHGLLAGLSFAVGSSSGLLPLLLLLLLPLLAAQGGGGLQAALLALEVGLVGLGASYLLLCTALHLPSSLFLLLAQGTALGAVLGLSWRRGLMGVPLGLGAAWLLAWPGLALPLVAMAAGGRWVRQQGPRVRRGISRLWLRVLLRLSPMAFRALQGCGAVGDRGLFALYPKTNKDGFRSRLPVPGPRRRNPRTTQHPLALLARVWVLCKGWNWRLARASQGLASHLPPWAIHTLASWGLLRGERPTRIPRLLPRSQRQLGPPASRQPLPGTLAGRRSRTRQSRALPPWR
Put plainly: Inhibition of TAOK2 at 1 uM.

The target of experiment [13] is T2, Glycogen synthase kinase-3 beta. The experiment in a line: Inhibition of GSK3-beta.
Target sequence in this assay (P49841 whole entry): as the sequence (P49841 whole entry, looked up) above
Experiment [14] deals with High affinity nerve growth factor receptor (Homo sapiens, UniProt P04629). The experiment in a line: Inhibition of TrkA.
Sequence of High affinity nerve growth factor receptor (P04629 whole entry): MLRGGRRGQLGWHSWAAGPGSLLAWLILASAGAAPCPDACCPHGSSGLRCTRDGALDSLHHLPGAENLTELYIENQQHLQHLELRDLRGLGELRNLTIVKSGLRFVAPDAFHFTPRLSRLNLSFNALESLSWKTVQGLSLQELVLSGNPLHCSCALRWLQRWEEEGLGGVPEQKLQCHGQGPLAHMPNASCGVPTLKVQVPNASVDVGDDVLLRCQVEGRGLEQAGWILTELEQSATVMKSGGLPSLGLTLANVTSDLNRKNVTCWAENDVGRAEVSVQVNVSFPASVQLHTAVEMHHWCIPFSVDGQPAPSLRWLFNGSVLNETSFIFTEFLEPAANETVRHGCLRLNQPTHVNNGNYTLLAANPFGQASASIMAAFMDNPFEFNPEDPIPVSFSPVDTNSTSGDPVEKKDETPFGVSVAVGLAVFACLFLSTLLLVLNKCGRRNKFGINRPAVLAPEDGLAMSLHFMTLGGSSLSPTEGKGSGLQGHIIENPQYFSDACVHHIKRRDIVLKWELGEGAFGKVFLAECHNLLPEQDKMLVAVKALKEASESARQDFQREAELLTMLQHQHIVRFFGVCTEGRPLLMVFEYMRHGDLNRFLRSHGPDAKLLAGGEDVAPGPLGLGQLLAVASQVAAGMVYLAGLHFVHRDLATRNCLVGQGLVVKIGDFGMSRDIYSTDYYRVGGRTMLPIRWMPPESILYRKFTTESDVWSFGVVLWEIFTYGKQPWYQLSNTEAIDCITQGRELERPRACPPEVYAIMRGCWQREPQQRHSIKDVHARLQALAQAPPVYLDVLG

Drawing on ChEMBL document CHEMBL1938337, “Discovery of novel, potent, and selective inhibitors of 3-phosphoinositide-dependent kinase (PDK1)” (J Med Chem, 2011), this text covers Ki, inhibition and IC50 for three molecules.

As usually defined, the Ki is a dissociation constant, usually derived from enzyme kinetics or from competition with a known ligand. Broadly, the inhibition is the relative decrease from the control value, in per cent. For orientation: IC50 means the concentration needed to halve the response being measured. High values mean weaker potency, low ones greater potency.

Sequence of Myosin light chain kinase 2, skeletal/cardiac muscle (Homo sapiens) (Q9H1R3 whole entry): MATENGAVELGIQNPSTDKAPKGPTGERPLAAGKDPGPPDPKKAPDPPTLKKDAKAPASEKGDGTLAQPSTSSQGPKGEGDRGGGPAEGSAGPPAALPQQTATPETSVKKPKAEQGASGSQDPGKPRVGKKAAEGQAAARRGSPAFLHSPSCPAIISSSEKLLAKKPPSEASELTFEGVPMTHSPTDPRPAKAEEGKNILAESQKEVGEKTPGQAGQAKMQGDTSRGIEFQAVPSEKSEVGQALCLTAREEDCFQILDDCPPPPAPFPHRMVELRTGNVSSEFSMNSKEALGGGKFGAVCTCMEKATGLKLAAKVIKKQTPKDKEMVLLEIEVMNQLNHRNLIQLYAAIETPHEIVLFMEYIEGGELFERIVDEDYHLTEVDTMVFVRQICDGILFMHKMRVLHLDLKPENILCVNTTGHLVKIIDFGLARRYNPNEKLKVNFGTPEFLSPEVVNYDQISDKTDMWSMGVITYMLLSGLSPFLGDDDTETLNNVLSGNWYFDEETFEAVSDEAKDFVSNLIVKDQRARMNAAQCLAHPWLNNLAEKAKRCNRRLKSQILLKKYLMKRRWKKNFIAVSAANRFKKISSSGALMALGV
Sequence of RAC-alpha serine/threonine-protein kinase (P31749 whole entry, the tested form may be a part): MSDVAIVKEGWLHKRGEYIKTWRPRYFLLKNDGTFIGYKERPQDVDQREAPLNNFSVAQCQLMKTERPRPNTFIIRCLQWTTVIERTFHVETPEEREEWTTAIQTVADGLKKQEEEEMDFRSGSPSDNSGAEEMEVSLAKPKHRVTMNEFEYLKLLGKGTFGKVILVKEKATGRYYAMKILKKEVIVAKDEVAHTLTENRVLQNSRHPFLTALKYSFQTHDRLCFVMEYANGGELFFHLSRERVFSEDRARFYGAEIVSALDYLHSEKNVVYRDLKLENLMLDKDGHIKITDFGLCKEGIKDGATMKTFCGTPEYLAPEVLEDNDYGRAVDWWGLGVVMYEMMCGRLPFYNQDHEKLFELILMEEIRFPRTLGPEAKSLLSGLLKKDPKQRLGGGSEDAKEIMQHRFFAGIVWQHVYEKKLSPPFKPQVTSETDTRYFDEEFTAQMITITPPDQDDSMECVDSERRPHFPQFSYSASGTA
Sequence of Casein kinase II subunit alpha' (Homo sapiens) (P19784 whole entry, looked up): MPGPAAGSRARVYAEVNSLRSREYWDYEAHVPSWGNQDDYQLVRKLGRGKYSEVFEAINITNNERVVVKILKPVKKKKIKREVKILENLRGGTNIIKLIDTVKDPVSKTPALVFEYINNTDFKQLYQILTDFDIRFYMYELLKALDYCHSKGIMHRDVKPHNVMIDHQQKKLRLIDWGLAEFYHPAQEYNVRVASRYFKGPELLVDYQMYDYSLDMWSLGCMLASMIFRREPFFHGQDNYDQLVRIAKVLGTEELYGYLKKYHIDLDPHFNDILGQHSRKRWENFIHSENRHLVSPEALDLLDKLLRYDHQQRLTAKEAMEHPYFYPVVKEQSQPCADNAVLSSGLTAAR
Sequence of Angiopoietin-1 receptor (Homo sapiens) (Q02763 whole entry): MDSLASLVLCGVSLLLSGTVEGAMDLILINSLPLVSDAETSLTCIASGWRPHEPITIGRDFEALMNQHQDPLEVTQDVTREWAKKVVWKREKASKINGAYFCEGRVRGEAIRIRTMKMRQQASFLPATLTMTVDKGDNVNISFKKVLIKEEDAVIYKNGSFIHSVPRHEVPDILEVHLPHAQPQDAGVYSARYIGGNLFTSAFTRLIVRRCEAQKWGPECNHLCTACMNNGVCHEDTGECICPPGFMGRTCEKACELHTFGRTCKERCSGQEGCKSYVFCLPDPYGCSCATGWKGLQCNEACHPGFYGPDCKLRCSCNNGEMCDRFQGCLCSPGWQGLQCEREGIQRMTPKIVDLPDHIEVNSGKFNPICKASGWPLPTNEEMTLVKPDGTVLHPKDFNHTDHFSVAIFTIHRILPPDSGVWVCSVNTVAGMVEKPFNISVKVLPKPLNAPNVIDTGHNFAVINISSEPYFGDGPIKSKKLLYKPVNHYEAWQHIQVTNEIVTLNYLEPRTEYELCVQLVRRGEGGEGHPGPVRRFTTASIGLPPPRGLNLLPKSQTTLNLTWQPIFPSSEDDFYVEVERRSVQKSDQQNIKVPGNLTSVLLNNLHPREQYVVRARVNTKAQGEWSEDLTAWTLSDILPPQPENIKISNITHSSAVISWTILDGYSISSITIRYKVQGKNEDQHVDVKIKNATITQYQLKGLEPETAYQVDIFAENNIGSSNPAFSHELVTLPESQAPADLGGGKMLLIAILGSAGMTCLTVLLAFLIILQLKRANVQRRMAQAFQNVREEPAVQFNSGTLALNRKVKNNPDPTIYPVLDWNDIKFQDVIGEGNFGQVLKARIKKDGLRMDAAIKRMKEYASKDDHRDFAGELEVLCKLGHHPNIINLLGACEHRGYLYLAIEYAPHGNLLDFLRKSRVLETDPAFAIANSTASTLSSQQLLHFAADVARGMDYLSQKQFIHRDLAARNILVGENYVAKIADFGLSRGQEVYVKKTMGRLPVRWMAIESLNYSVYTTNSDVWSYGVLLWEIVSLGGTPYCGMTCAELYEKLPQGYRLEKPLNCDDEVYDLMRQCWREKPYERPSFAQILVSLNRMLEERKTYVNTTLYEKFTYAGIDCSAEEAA
Sequence of MAP kinase-activated protein kinase 2 (Homo sapiens) (P49137 whole entry, looked up): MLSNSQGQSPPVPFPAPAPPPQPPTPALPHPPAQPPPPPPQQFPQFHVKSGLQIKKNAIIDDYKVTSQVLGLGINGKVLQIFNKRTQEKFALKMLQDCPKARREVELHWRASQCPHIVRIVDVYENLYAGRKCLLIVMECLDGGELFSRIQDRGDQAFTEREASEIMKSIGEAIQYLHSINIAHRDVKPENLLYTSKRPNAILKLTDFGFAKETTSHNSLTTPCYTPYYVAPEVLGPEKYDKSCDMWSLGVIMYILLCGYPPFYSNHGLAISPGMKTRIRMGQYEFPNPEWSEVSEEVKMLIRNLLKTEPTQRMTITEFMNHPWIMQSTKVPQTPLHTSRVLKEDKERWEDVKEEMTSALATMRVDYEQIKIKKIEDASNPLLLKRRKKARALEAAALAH

On to `CC(=O)N1CC[C@@H](Nc2cncc(C(=O)c3cn(C(C)C)c4ncnc(N)c34)n2)[C@H]1c1ccc(F)cc1`, for which the Ki in experiment [1] was 360 nM; in experiment [2], 2600 nM. In addition, the inhibition in experiment [3] was 99%; in experiment [4], 80%; in [5], 76%; in experiment [6] it was 19%; in experiment [7], 2%; in experiment [8] it was -4%. For the same molecule, the inhibition in experiment [9] was 8%; in experiment [10] it was 5%; in [11], -8%; in experiment [12], 4%. The IC50 in experiment [13] is 340 nM; in experiment [14], 620 nM.
Take `CC(=O)N1CC[C@@H](Nc2cncc(C(=O)c3cn(C(C)C)c4ncnc(N)c34)n2)[C@H]1c1ccccc1`: the figures for the Ki in experiment [1] and in experiment [2] were 1100 nM and 3900 nM, respectively. Further, the inhibition in experiment [3] turned out to be 94%; in [4], 54%; in experiment [5], 42%; in experiment [6], 5%; in [7], 6%; in [8] it was 3%. Moreover, the inhibition in experiment [9] was 2%; in experiment [10], -5%; in experiment [11], -2%; in experiment [12] it was -5%. Moreover, the figures for the IC50 in experiment [13] and in [14] were 860 nM and 910 nM, respectively.
In the case of `CC(C)n1cc(C(=O)c2cncc(N[C@@H]3CCN(C=O)[C@@H]3c3ccc(F)cc3)n2)c2c(N)ncnc21`, the Ki in [1] was found to be 170 nM; in experiment [2] it was 2800 nM. Also, the inhibition amounted to 98% in experiment [3]; 81% in experiment [4]; 66% in experiment [5]; 10% in [6]; 6% in experiment [7]; 5% in experiment [8]. Moreover, the inhibition in experiment [9] was 4%; in experiment [10], 4%; in [11] it was 3%; in experiment [12] it was -1%. Besides, the IC50 in experiment [13] was 180 nM; in [14], 200 nM.
